Data from ChEMBL document CHEMBL1149023, “Quinone-methide triterpenes and salaspermic acid from Kokoona ochracea” (1994).
In brackets after ≈: the same amount, converted by molar mass.

Legend:
[1] = test system: P388; assay: Cytotoxicity against mouse P388 cells after 48 hrs by sulforhodamine B assay; assay type: functional; conditions: P388, 48 h, read-out: ED50 (the source's name)
Summary of the method: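 Murine P-388 was kept in Fisher's medium with 10% heat-inactivated FBS. Cells were exposed in triplicate to 4 concentrations (0.16–20 µg/ml), final DMSO 0.5%, for 48 h at 37° in 5% CO2. They were fixed with cold 20% TCA, stained with 0.4% sulforhodamine B, and read at 515 nm. ED50 was taken relative to DMSO controls.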

[2] = Cytotoxicity against human BC1 cells after 72 hrs by sulforhodamine B assay; assay type: functional; conditions: BC1, 72 h, read-out: ED50 (the source's name)
Summary of the method: (§1)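 Cells went in triplicate into 4 concentrations (0.16–20 µg/ml) from DMSO stock, final DMSO 0.5% v/v, for 72 h at 37° in 5% CO2. Cells were fixed with cold 50% TCA and stained with 0.4% sulforhodamine B in 1% HOAc. Bound dye was dissolved in 10 mM Tris base and read at 515 nm. ED50 came from the averaged data as percent of DMSO controls. LNCaP and ZR-75-1 were kept in phenol red-free RPMI with hormone-free FBS plus 0.1 nM testosterone or estradiol, respectively.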

[3] = test system: HT-1080; assay: Cytotoxicity against human HT1080 cells after 48 hrs by sulforhodamine B assay; assay type: functional; conditions: HT-1080, 48 h, read-out: ED50 (the source's name)
Summary of the method: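 HT-1080 was kept in MEME with 1% NAA and 10% heat-inactivated FBS. Cells were treated in triplicate at 4 concentrations (0.16–20 µg/ml), final DMSO 0.5%, for 48 h at 37° in 5% CO2. They were fixed with cold 50% TCA and stained with sulforhodamine B; OD was read at 515 nm. ED50 was taken against DMSO-only controls.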

[4] = test system: Lu1; assay: Cytotoxicity against human Lu1 cells after 72 hrs by sulforhodamine B assay; assay type: functional; conditions: Lu1, 72 h, read-out: ED50 (the source's name); summary of the method: as §1
[5] = test system: KB; assay: Cytotoxicity against human KB cells after 72 hrs by sulforhodamine B assay; assay type: functional; conditions: read-out: ED50 (the source's name); summary of the method: as §1
[6] = Cytotoxicity against human KBV1 cells after 72 hrs by sulforhodamine B assay in presence of vinblastine; assay type: functional; conditions: KB-V1, 72 h, read-out: ED50 (the source's name)
[7] = Cytotoxicity against human KBV1 cells after 72 hrs by sulforhodamine B assay in absence of vinblastine; assay type: functional; conditions: KB-V1, 72 h, read-out: ED50 (the source's name)
[8] = test system: A-431; assay: Cytotoxicity against human A431 cells after 72 hrs by sulforhodamine B assay; assay type: functional; conditions: A-431, 72 h, read-out: ED50 (the source's name); summary of the method: as §1
[9] = test system: LNCaP; assay: Cytotoxicity against human LNCAP cells after 72 hrs by sulforhodamine B assay; assay type: functional; conditions: read-out: ED50 (the source's name); summary of the method: as §1
[10] = test system: ZR-75-1; assay: Cytotoxicity against human ZR-75-1 cells after 72 hrs by sulforhodamine B assay; assay type: functional; conditions: ZR-75-1, 72 h, read-out: ED50 (the source's name); summary of the method: as §1
[11] = Cytotoxicity against human U373 cells after 96 hrs by sulforhodamine B assay; assay type: functional, U-373MG ATCC; conditions: U373 MG, read-out: ED50 (the source's name)
Summary of the method: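 U373 cells were treated in triplicate at 4 concentrations (0.16–20 µg/ml), final DMSO 0.5%, for 96 h at 37° in 5% CO2. Cells were fixed with cold 50% TCA, stained with 0.4% sulforhodamine B in 1% HOAc, and the dye was solubilized in 10 mM Tris. OD was read at 515 nm and ED50 was taken from percent of DMSO control.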

[12] = test system: Col2; assay: Cytotoxicity against human Col2 cells after 72 hrs by sulforhodamine B assay; conditions: Col2, 72 h, read-out: ED50 (the source's name)
[13] = test system: MEL-2 (Homo sapiens); assay: Cytotoxicity against human MEL-2 cells after 72 hrs by sulforhodamine B assay; conditions: MEL-2, 72 h, read-out: ED50 (the source's name)

SMILES | EC50 [1] [µg/mL] | EC50 [2] [µg/mL] | EC50 [3] [µg/mL] | EC50 [4] [µg/mL] | EC50 [5] [µg/mL] | EC50 [6] [µg/mL] | EC50 [7] [µg/mL] | EC50 [8] [µg/mL] | EC50 [9] [µg/mL] | EC50 [10] [µg/mL] | EC50 [11] [µg/mL] | EC50 [12] [µg/mL] | EC50 [13] [µg/mL]
COC(=O)[C@]1(C)CC[C@]2(C)CC[C@]3(C)[C@H]4CC[C@]5(COC(C)=O)[C@@H](C)C(=O)CC[C@H]5[C@]4(C)CC[C@@]3(C)[C@@H]2C1 | > 5 | > 20 | 10 (≈ 18.9 µM) | 11.9 (≈ 22.5 µM) | 10.1 (≈ 19.1 µM) | 12 | 9.8 (≈ 18.5 µM) | 5.2 (≈ 9.83 µM) | 11.8 (≈ 22.3 µM) | 6.2 (≈ 11.7 µM) | > 20 | > 20 | > 20
COC(=O)[C@]1(C)CC[C@]2(C)CC[C@]3(C)[C@H]4CC[C@@]56CO[C@@](O)(CC[C@H]5[C@]4(C)CC[C@@]3(C)[C@@H]2C1)[C@@H]6C [SALASPERMIC ACID METHYL ESTER] | > 5 | > 20 | > 20 | > 20 | > 20 | > 20 | > 20 | > 20 | > 20 | > 20 | > 20 | > 20 | > 20
C[C@@H]1[C@@]23CC[C@H]4[C@@](C)(CC[C@@]5(C)[C@@H]6C[C@](C)(C(=O)O)CC[C@]6(C)CC[C@]45C)[C@@H]2CC[C@@]1(O)OC3 [SALASPERMIC ACID] | > 5 | > 20 | > 20 | > 20 | > 20 | > 20 | > 20 | > 20 | > 20 | > 20 | > 20 | > 20 | > 20
CC1=C(O)C(=O)C=C2C1=CC=C1[C@@]2(C)CC[C@@]2(C)[C@@H]3C[C@](C)(C(=O)O)CC[C@]3(C)CC[C@]12C [CELASTROL] | 3.5 (≈ 7.77 µM) | 0.3 (≈ 0.666 µM) | 0.5 (≈ 1.11 µM) | 1.3 (≈ 2.88 µM) | 1.2 (≈ 2.66 µM) | 1.7 | 2.4 (≈ 5.33 µM) | 0.6 (≈ 1.33 µM) | 0.3 (≈ 0.666 µM) | 0.4 (≈ 0.888 µM) | 0.4 (≈ 0.888 µM) | 2.3 (≈ 5.1 µM) | 0.6 (≈ 1.33 µM)
CC1=C(O)C(=O)C=C2C1=CC=C1[C@@]2(C)CC[C@@]2(C)[C@@H]3C[C@@H](C)C(=O)C[C@]3(C)CC[C@]12C [TINGENONE] | 0.1 (≈ 0.238 µM) | 0.3 (≈ 0.713 µM) | 0.7 (≈ 1.66 µM) | 0.6 (≈ 1.43 µM) | 0.9 (≈ 2.14 µM) | 0.5 | 0.4 (≈ 0.951 µM) | 0.4 (≈ 0.951 µM) | 0.7 (≈ 1.66 µM) | 0.2 (≈ 0.476 µM) | 0.6 (≈ 1.43 µM) | 0.2 (≈ 0.476 µM) | 0.2 (≈ 0.476 µM)
CC1=C(O)C(=O)C=C2C1=CC=C1[C@@]2(C)CC[C@@]2(C)[C@@H]3C[C@@](C)(O)C(=O)C[C@]3(C)CC[C@]12C | 2 (≈ 4.58 µM) | 0.9 (≈ 2.06 µM) | 2.1 (≈ 4.81 µM) | 2.2 (≈ 5.04 µM) | 1.7 (≈ 3.89 µM) | 3.3 | 3 (≈ 6.87 µM) | 1.1 (≈ 2.52 µM) | 1 (≈ 2.29 µM) | 1 (≈ 2.29 µM) | 0.8 (≈ 1.83 µM) | 5.8 (≈ 13.3 µM) | 1.5 (≈ 3.44 µM)
